The source made the active and inactive calls. The calls are words filed in the database; no cut-off is given here.
Legend:
[1] = target: T1, Cell division cycle 7-related protein kinase (Homo sapiens, UniProt O00311); test: Inhibition of human Cdc7 in human A2780 cells assessed as inhibition of Ser40 phosphorylation of Mcm2 protein at 3 uM up to 24 hrs; type: cell-based
In short: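 Time course in A2780 cells held at 3 µM for up to 24 h. Extracts were made in 50 mmol/L Tris-HCl pH 6.8, 1% SDS, 1 mmol/L DTT with 10 s sonication, loaded at 15 µg per lane, and immunoblotted with antiphosphopeptide antibodies to MCM2 Ser40 and Ser53. Cleaved caspase 3 was also probed.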
Target sequence in this assay (O00311 whole entry, looked up): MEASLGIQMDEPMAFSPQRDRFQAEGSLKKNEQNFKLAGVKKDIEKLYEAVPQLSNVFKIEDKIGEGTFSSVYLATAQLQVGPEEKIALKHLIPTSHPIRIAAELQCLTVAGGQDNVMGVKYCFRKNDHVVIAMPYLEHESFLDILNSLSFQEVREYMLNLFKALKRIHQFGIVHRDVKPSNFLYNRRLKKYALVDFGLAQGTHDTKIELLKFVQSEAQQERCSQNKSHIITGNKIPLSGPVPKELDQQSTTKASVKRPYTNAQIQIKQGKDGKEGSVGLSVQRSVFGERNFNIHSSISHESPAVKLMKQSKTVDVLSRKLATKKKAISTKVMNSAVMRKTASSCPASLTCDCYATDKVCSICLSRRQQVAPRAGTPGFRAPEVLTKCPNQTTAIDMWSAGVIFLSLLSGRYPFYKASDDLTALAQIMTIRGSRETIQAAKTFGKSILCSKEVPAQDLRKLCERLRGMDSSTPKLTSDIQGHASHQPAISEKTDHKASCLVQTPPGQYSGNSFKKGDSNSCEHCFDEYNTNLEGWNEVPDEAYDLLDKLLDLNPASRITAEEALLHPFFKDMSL

Cytochrome P450 2D6 = Cytochrome P450 2D6 (Homo sapiens, UniProt P10635); test: Inhibition of human CYP2D6; type: ADME
Cytochrome P450 2D6, sequence (P10635 whole entry): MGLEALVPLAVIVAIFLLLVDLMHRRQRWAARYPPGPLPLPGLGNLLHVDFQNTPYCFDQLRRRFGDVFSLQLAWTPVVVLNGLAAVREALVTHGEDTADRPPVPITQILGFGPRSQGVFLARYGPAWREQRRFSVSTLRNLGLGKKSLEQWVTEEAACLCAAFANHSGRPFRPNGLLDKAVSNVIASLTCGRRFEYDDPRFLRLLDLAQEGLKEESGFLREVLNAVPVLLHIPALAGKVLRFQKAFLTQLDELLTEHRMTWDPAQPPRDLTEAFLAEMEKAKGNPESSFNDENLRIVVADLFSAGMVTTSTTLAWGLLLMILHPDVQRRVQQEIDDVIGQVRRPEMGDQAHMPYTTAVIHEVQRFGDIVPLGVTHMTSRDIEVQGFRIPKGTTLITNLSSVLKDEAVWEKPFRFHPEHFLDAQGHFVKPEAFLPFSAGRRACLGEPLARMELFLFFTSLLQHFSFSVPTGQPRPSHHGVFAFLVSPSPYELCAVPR

[2] = Half life in Wistar rat at 10 mg/kg, iv administered as single dose; type: ADME, organism-based; parameters: dose 10 mg/kg, route intravenous; details: in vivo
In short: (§1)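 Single iv or oral dose in 5% dextrose to overnight-fasted animals. Nu/Nu mice: males, 3 per route, saphenous bleeds to 24 h. Han-Wistar rats: males, 3 per route, jugular bleeds to 24 h. Beagle dogs: 2 per sex, iv and po crossover 2 weeks apart, jugular bleeds to 48 h. Plasma by LC/MS/MS; noncompartmental parameters, AUC by linear trapezoid with extrapolation.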

[3] = AUC (0 to infinity) in Beagle dog at 5 mg/kg, iv administered as single dose; type: ADME, organism-based, Canis lupus familiaris; parameters: time infinity, dose 5 mg/kg, route intravenous; details: plasma; in short: as §1
[4] = target: Protein kinase C beta type (Homo sapiens, UniProt P05771); test: Inhibition of PKCbeta
Protein kinase C beta type, sequence (P05771 whole entry): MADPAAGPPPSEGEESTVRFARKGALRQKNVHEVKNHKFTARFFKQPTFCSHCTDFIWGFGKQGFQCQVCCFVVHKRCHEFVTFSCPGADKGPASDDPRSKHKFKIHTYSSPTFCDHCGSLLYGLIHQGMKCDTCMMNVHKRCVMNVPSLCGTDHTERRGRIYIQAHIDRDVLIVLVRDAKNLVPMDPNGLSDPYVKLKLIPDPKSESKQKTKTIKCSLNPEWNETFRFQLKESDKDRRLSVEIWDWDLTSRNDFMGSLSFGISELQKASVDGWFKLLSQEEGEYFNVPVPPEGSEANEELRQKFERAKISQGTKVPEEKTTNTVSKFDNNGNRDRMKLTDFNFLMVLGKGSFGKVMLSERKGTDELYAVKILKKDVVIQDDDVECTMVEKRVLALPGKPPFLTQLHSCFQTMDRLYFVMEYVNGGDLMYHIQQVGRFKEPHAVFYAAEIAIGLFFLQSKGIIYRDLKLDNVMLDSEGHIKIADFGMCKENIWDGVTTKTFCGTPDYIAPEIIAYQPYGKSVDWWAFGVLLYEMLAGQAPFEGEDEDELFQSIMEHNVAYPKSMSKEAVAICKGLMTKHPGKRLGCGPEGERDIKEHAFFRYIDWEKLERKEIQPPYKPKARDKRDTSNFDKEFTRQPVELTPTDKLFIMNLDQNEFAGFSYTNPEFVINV

MCF7 = test: Antiproliferative activity against human MCF7 cells after 72 hrs by luciferase based assay; type: functional, cell-based; details: MCF7, 72 h
[5] = target: Hepatocyte growth factor receptor (Homo sapiens, UniProt P08581); test: Inhibition of MET
Hepatocyte growth factor receptor, sequence (P08581 whole entry): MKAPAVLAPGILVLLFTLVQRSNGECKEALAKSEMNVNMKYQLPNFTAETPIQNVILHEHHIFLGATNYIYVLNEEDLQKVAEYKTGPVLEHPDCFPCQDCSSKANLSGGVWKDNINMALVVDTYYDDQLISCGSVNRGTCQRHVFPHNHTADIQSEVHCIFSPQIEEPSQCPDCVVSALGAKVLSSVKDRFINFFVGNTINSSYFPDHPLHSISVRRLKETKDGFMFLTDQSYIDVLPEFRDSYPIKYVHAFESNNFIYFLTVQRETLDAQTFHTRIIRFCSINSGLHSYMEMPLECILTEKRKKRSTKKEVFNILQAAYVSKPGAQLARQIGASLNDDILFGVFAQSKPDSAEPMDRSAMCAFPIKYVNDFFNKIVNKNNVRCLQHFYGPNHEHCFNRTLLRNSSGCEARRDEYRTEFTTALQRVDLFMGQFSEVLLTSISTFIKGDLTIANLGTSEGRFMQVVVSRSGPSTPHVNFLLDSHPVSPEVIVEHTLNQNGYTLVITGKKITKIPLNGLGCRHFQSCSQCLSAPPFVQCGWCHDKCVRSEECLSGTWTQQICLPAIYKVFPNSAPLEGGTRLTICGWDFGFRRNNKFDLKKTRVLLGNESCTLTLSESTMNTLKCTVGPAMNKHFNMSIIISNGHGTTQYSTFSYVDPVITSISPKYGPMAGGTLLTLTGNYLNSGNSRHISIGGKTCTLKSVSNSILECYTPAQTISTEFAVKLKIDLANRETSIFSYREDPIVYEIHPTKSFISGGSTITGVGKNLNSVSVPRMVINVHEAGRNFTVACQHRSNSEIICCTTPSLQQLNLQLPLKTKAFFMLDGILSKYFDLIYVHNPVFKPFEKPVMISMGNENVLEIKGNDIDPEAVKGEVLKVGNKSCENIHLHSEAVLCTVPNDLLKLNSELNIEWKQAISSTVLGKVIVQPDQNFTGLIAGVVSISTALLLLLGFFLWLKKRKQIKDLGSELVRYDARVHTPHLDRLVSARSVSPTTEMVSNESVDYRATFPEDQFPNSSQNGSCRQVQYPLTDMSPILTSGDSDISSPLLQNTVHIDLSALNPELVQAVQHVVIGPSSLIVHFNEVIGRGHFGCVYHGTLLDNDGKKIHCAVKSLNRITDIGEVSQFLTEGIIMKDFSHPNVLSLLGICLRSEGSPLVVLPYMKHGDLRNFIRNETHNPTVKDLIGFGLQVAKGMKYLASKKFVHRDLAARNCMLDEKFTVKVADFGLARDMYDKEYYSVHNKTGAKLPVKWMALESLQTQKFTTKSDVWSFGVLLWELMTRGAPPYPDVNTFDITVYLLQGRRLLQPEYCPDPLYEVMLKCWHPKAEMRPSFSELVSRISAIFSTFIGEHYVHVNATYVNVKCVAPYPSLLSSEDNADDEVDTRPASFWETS

[6] = Renal clearance in Wistar rat at 10 mg/kg, iv administered as single dose; type: ADME, organism-based, Kidney; parameters: dose 10 mg/kg, route intravenous; details: in vivo, read-out: CL_renal (converted)
In short: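 Overnight-fasted male Han-Wistar rats got a single 10 mg/kg iv dose in 5% dextrose, three per leg. Jugular blood was drawn from 0.083 to 24 h. Urine was collected over 0–6 and 6–24 h. Plasma and urine were assayed by LC/MS/MS and analysed noncompartmentally. Vss = CL·MRT.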

HeLa [7] = test: Inhibition of DNA synthesis in human HeLa cells at 3 uM assessed as bromodeoxyuridine incorporation after 6 hrs; type: functional; parameters: scale not given: the % may be the effect or the level left
In short: (§2)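 Logarithmically growing HeLa cells exposed to 3 µM for set times, labelled with 50 µM BrdU, fixed in 70% ethanol. DNA content by propidium iodide with RNase A, 30 min at 37 °C; BrdU by FITC anti-BrdU after 2N HCl denaturation; percent positive cells by FACS.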

Insulin receptor = Insulin receptor (Homo sapiens, UniProt P06213); test: Inhibition of IR
HeLa [8] = test: Inhibition of DNA synthesis in human HeLa cells at 3 uM assessed as bromodeoxyuridine incorporation after 9 hrs; type: functional; parameters: scale not given: the % may be the effect or the level left; in short: as §2
[9] = Oral bioavailability in Beagle dog at 10 mg/kg administered as single dose; type: ADME, organism-based, Canis lupus familiaris; details: in vivo
In short: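 Overnight-fasted Beagle dogs, 2 per sex, in a crossover design: 5 mg/kg iv and 10 mg/kg po, two weeks apart, in 5% dextrose. Jugular blood was drawn up to 48 h, and urine was collected over 0–8, 8–24 and 24–48 h. Samples were assayed by LC/MS/MS and analysed noncompartmentally.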

[10] = target: T1, Cell division cycle 7-related protein kinase; test: Inhibition of human Cdc7 in human A2780 cells assessed as inhibition of Ser40 phosphorylation of Mcm2 protein after 4 hrs; type: cell-based
In short: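 A2780 cells exposed for 4 h to a range of concentrations, then lysed in 50 mmol/L Tris-HCl pH 6.8, 1% SDS, 1 mmol/L DTT and sonicated 10 s. 15 µg protein per lane ([…]) was taken for Western blot with phospho-specific antibodies to MCM2 Ser40 and Ser53.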
Target sequence in this assay (O00311 whole entry, looked up): as the sequence (O00311 whole entry, looked up) above

[11] = target: STE20-like serine/threonine-protein kinase (Homo sapiens, UniProt Q9H2G2); test: Inhibition of STLK2
[12] = target: T1, Cell division cycle 7-related protein kinase; test: Inhibition of human Cdc7 assessed as inhibition of rate of phosphorylation of Mcm2 protein
Target sequence in this assay (O00311 whole entry): as the sequence (O00311 whole entry, looked up) above

[13] = Clearance in Wistar rat at 10 mg/kg, iv administered as single dose; type: ADME, organism-based; parameters: dose 10 mg/kg, route intravenous; details: in vivo; in short: as §1
HeLa [14] = test: Inhibition of DNA synthesis in human HeLa cells at 3 uM assessed as bromodeoxyuridine incorporation; type: functional; parameters: scale not given: the % may be the effect or the level left; in short: as §2
[15] = target: Proto-oncogene tyrosine-protein kinase receptor Ret (Homo sapiens, UniProt P07949); test: Inhibition of RET
[16] = target: Cyclin-dependent kinase 9 (Homo sapiens, UniProt P50750); test: Inhibition of CDK9
Cyclin-dependent kinase 9, sequence (P50750 whole entry): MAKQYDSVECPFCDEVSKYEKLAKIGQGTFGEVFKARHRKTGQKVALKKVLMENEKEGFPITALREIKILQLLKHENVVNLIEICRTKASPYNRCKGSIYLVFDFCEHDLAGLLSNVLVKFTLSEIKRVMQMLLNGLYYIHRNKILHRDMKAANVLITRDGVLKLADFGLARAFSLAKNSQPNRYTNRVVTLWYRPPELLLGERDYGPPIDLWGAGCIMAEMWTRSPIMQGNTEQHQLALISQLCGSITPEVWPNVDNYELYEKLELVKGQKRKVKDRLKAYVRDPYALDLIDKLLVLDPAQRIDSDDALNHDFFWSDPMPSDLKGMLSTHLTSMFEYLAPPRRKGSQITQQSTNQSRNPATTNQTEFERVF

[17] = Cmax in nu/nu mouse at 10 mg/kg, iv administered as single dose; type: ADME, organism-based; parameters: dose 10 mg/kg, route intravenous; details: in vivo; in short: as §1
A2780 [18] = test: Antiproliferative activity against human A2780 cells after 72 hrs by luciferase based assay; type: functional, cell-based; details: Homo sapiens, A2780, 72 h
[19] = Metabolic stability in human hepatocytes expressing CYP3A4 assessed as drug remaining after 1 hr; type: ADME, cell-based, Hepatocyte; details: read-out: Stability
[20] = Oral bioavailability in nu/nu mouse at 10 mg/kg administered as single dose; type: ADME, organism-based; details: in vivo
In short: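 Overnight-fasted male Nu/Nu mice got a single 10 mg/kg dose in 5% dextrose, iv or po, three mice per route. Saphenous blood was drawn at 0.083 (iv) or 0.25 (po), 0.5, 1, 6 and 24 h. Plasma was assayed by LC/MS/MS and analysed noncompartmentally. Tmax is the observed peak time, Vss = CL·MRT, and F is the ratio of dose-normalized AUC∞ po/iv.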

[21] = target: Mitogen-activated protein kinase 11 (Homo sapiens, UniProt Q15759); test: Inhibition of P38beta
OPM-2 = test: Antiproliferative activity against human OPM2 cells after 72 hrs by luciferase based assay; type: functional, cell-based; details: OPM-2, 72 h
In short: (§3)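 Cells seeded at 2500–5000/well in complete medium (RPMI1640, McCoy's or DMEM with 10% FCS, by line); compound added after 24 h, 72 h at 37 °C, 5% CO2.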

[22] = Antiproliferative activity against mouse NIH/3T3 cells after 72 hrs by luciferase based assay; type: cell-based; details: NIH3T3, 72 h; in short: as §3
[23] = target: Serine/threonine-protein kinase TAO3 (Homo sapiens, UniProt Q9H2K8); test: Inhibition of TAO3
Serine/threonine-protein kinase TAO3, sequence (Q9H2K8 whole entry): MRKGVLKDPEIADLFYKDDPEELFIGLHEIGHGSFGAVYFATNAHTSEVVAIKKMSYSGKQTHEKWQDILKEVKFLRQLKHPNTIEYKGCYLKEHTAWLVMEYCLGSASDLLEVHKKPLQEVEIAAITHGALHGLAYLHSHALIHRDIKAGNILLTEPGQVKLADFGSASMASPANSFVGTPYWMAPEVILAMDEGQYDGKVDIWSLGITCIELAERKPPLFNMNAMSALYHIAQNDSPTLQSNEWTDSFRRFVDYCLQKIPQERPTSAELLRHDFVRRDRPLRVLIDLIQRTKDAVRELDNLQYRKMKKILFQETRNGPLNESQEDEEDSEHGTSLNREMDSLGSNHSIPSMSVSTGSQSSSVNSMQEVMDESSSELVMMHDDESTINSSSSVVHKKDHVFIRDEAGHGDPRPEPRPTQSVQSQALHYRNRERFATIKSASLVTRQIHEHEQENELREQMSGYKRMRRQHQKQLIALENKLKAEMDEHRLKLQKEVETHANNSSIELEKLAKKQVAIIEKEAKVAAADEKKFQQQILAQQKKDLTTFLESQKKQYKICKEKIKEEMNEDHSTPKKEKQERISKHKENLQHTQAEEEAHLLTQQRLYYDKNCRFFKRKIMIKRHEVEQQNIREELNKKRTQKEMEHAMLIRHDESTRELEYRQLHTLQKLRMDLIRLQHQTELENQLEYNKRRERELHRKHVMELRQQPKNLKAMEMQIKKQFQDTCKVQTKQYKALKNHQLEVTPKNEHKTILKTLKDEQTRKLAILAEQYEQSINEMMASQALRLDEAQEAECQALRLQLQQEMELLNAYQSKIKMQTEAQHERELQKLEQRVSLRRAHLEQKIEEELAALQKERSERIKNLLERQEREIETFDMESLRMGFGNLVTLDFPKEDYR

[24] = Cmax in Beagle dog at 10 mg/kg, po administered as single dose; type: ADME, organism-based, Canis lupus familiaris; parameters: dose 10 mg/kg, route oral; details: in vivo; in short: as §1
[25] = Cmax in Wistar rat at 10 mg/kg, iv administered as single dose; type: ADME, organism-based; parameters: dose 10 mg/kg, route intravenous; details: in vivo; in short: as §1
Cytochrome P450 2C9 = Cytochrome P450 2C9 (Homo sapiens, UniProt P11712); test: Inhibition of human CYP2C9; type: ADME
[26] = target: Serine/threonine-protein kinase NIM1 (Homo sapiens, UniProt Q8IY84); test: Inhibition of NIM1
Serine/threonine-protein kinase NIM1, sequence (Q8IY84 whole entry): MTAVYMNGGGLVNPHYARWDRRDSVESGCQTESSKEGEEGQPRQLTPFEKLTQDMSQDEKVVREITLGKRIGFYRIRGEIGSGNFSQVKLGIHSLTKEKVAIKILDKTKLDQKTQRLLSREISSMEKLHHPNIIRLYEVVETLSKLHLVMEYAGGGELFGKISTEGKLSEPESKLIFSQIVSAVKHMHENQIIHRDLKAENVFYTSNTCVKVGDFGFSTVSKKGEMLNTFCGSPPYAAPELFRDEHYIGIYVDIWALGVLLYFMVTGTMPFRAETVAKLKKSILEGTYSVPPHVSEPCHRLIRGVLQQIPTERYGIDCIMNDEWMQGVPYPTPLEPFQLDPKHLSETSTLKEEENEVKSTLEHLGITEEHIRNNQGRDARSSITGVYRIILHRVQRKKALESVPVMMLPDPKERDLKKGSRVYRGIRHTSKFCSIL

A2780 [27] = test: Induction of apoptosis in human A2780 cells assessed as caspase 3 activation at 3 uM up to 24 hrs; type: functional, cell-based
In short: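 A2780 cells held at 3 µM for up to 24 h; extracts in Tris-HCl pH 6.8 with 1% SDS and DTT, 15 µg protein per lane; cleaved caspase 3 detected by Western blot.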

Q: With `Nc1nccc(-c2cc3c([nH]2)[C@@H](CCF)CNC3=O)n1` as the molecule, how does the Activity [1] read?
A: Its Activity is “Active”.

Q: What about the Activity (Cytochrome P450 2D6) of the same molecule?
A: Its Activity is “Not Active”.

Q: And the half-life [2]?
A: The half-life was 1.3 h.

Q: What about the AUC(0-inf) [3] of the same molecule?
A: The AUC(0-inf) was 6.3 µM·h.

Q: And the IC50 [4]?
A: Its IC50 is 1.15 µM.

Q: What about the IC50 (MCF7) of the same molecule?
A: Its IC50 is 1.1 µM.

Q: And the IC50 [5]?
A: The IC50 was greater than 4 µM.

Q: And the CL renal [6]?
A: Its CL renal is 18.3 mL/min/kg.

Q: What about the Activity (HeLa [7]) of the same molecule?
A: Its Activity is 16%.

Q: And the IC50 (Insulin receptor)?
A: The IC50 was greater than 4 µM.

Q: And the Activity (HeLa [8])?
A: Its Activity is 6%.

Q: And the bioavailability [9]?
A: The bioavailability was 51%.

Q: And the MED [10]?
A: The MED was 0.6 µM.

Q: And the IC50 [11]?
A: Its IC50 is greater than 4 µM.

Q: And the IC50 [12]?
A: The IC50 was 0.002 µM.

Q: What about the clearance [13] of the same molecule?
A: Its clearance is 30 mL/min/kg.

Q: And the Activity (HeLa [14])?
A: The Activity was 35%.

Q: What about the IC50 [15] of the same molecule?
A: The IC50 was greater than 4 µM.

Q: And the IC50 [16]?
A: Its IC50 is 0.028 µM.

Q: What about the Cmax [17] of the same molecule?
A: Its Cmax is 20.3 µM.

Q: What about the IC50 (A2780 [18]) of the same molecule?
A: Its IC50 is 0.5 µM.

Q: What about the remaining at 1 h [19] of the same molecule?
A: The remaining at 1 h was 95%.

Q: What about the bioavailability [20] of the same molecule?
A: Its bioavailability is 53%.

Q: And the IC50 [21]?
A: The IC50 was greater than 4 µM.

Q: What about the IC50 (OPM-2) of the same molecule?
A: The IC50 was 3.7 µM.

Q: And the IC50 [22]?
A: Its IC50 is 2.5 µM.

Q: What about the IC50 [23] of the same molecule?
A: Its IC50 is 0.126 µM.

Q: What about the Cmax [24] of the same molecule?
A: The Cmax was 5.5 µM.

Q: And the Cmax [25]?
A: Its Cmax is 15.7 µM.

Q: What about the Activity (Cytochrome P450 2C9) of the same molecule?
A: Its Activity is “Not Active”.

Q: And the IC50 [26]?
A: The IC50 was greater than 4 µM.

Q: And the Activity (A2780 [27])?
A: Its Activity is “Active”.
